Screening data: PubChem, several laboratories
A selection: hits, their analogues and other compounds. The true share with any hit is near 4.6%.
WT yeast gro inh = growth inhibition of WT yeast, mitochondrial fusion screen; mitochondrial fusion phenotypic screen, WT strain; inhibition, % at 10 µM; 2.1% of 190,000 active; in the data active = inhibition above about 58%; tested in S. cerevisiae
Biofilm kill mix = mixtures killing C. albicans biofilm | C. albicans biofilm persisters + clotrimazole, fluorescence viability; primary screen in compound mixtures of four per well | inhibition, % at 7.6 µM | 0.02% of 120,000 active | AID 1242;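 active = inhibition above 30.3% in the primary screen of four-compound pools, then above 30% when the compound was retested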;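 note: compounds exposed to preformed 24 h biofilms for 48 h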
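Test system: C. albicans CAF4-2 wild-type biofilms; buffer or medium: RPMI/MOPS medium, pH 7.0; schedule: 24 h biofilm formation, then 48 h compound exposure, 37 °C; detection: Alamar Blue fluorescence; measure: percent inhibition of biofilm viability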
Hck-Nef inh = blocks Nef-activated human Hck kinase. inhibition, % at 20 µM. Recombinant Hck-YEEI plus Nef, Z-Lyte FRET kinase assay. 0.68% of 220,000 active. P08631;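 active = Hck-Nef kinase inhibition above about 50%, limit read from the data; inactive = inhibition below that limit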
NCF1 inh = blocks human p47phox regulatory protein of NADPH oxidases. P14598. p47phox/p22phox peptide binding, fluorescence polarization, 2 h. inhibition, % at 24.7 µM. 0.53% of 220,000 active. AID 1274;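 active = inhibition above about 30%, limit read from the data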
RAM network inh = blocks the yeast RAM network; 1.8% of 190,000 active; S. cerevisiae dse1pr::URA3 reporter, 5-FOA growth OD615, 2 d; analog-sensitive cbk1-as2 kinase mutant strain; inhibition, % at 50 µM;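 active = inhibition above a set limit, 3 SD over mean compound inhibition, cut at about 8.4% in these data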;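 note: inhibition rescues growth on 5-FOA so higher OD means more RAM inhibition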
Arbovirus inh = arbovirus infection inhibition; arbovirus infection cell-based antiviral screen; inhibition, % at 10 µM; 0.37% of 200,000 active; AID 1251; in the data active = inhibition above about 30%
Numbers stand for hits; n = inactive; x = no result shown.

SMILES	WT yeast gro inh	Biofilm kill mix	Hck-Nef inh	NCF1 inh	RAM network inh	Arbovirus inh
COc1ccccc1OCCCC(=O)Nc1nccs1	n	n	n	x	n	n
C=CCn1c(SCC(=O)Nc2cc(OC)c(NC(=O)c3ccco3)cc2OC)nnc1-c1ccncc1	n	n	n	n	8.6	n
CCCCCCCCC/C(=N\O)c1ccccn1	73.7	x	n	n	n	n
NS(=O)(=O)c1ccc(N2N=C(c3ccccc3)CC2c2ccc(F)cc2)cc1 (stereo not given)	70.7	x	60.1	n	n	n
CCOc1cccc2cc(C(=O)N3CCc4ccccc43)c(=O)oc12	n	x	n	n	n	n
Cc1ccc2nc(N(CCCN(C)C)C(=O)c3ccc(Br)s3)sc2c1	90.2	n	n	n	n	n
Cc1ccc(NC(=O)NCc2c(C)nn(C)c2C)cc1Cl	n	n	n	n	n	n
CCC(C(=O)OCC(=O)Nc1cc(Cl)cc(Cl)c1)c1ccccc1 (stereo not given)	79	n	n	n	11	n
O=C(Nc1ccccc1F)NC1CCCc2ccccc21 (stereo not given)	x	n	n	n	x	x
Cc1cc([N+](=O)[O-])c2[nH]c(C(=O)N/N=C/c3ccccc3C(=O)O)c(-c3ccccc3)c2c1	n	x	n	n	8.7	n
O=C(Nc1nc(-c2cccs2)cs1)c1ccc(Cl)cc1	67	x	n	n	n	n
COc1cc([N+](=O)[O-])ccc1NC(=O)COC(=O)C=C(C)C	n	n	n	n	n	n
COc1ccc(/C=C2/C(=O)N(CC3CCCO3)C(=S)N2C)c(OC)c1 (stereo not given)	n	x	n	n	n	52
CCOC(=O)/C(=C/c1c2ccccc2cc2ccccc12)NC(=O)c1ccccc1	60.4	x	n	n	n	n
O=C(Nc1nc(-c2cc(Cl)sc2Cl)cs1)c1ccc(Br)s1	n	x	n	n	n	n
CCOc1ccc2c(c1)c(N=Nc1cccc(C(=O)O)c1)c(O)n2C	n	n	n	n	10.4	n
CCN1CCN(Cc2ccc(NC(=O)c3cc(NC(=O)c4cc5cccc(OC)c5o4)cc(OC)c3)cc2C(F)(F)F)CC1	x	n	n	56.7	x	x
Fc1ccc(NC(=S)NCCc2ccc(Cl)cc2)cc1	n	n	n	n	n	n
CC(C)(C)c1[nH]nc2c1C(c1ccc(OC(=O)c3ccco3)cc1)C(C#N)=C(N)O2 (stereo not given)	n	x	n	n	10	n
CC(=O)Oc1ccc2ccccc2c1C(NC(=O)Cc1ccccc1)c1ccccc1 (stereo not given)	n	x	n	n	9.6	n
O=[N+]([O-])c1ccc(N2CCN(C(=S)NCc3ccc(Cl)cc3)CC2)cc1	n	n	n	n	9.3	n
COc1ccc(OC)c(/C=N/NC(=O)CSc2cc(C)nc3c(OC)cccc23)c1	n	n	n	n	n	n
O=C(CSCc1ccc(Br)cc1)Nc1ccc(S(=O)(=O)N2CCOCC2)cc1	n	x	n	n	n	n
COc1ccccc1NC(=O)C(=O)N/N=C/c1cccs1	n	n	n	n	n	n
CCOC(=O)c1c(NC(=O)/C=C/C(=O)O)sc(C)c1-c1ccc(C)c(C)c1	n	n	n	n	n	n
SMILES	WT yeast gro inh	Biofilm kill mix	Hck-Nef inh	NCF1 inh	RAM network inh	Arbovirus inh
CC(=O)N/C(=C\c1ccccc1)C(=O)NCC(=O)O	n	n	n	n	n	n
CCOC(=O)c1cnc(SC)nc1Oc1cccc(NC(=O)c2ccc(Cl)cc2)c1	n	x	n	n	n	n
O=C(CCl)Nc1ccccc1Sc1ccc(Cl)cc1	n	x	n	n	n	n
Nc1nc2nc(-c3cccs3)cc(C(F)(F)F)n2n1	n	n	110	n	n	n
CC(=O)NC/C(C)=N\Nc1ccc([N+](=O)[O-])cc1	78	n	n	n	n	n
CC(C)CC1NC(=O)N(Cc2cc(=O)n3ccsc3n2)C1=O (stereo not given)	n	n	n	n	n	n
CCOC(=O)N1CCN(S(=O)(=O)c2ccc(C)c(C)c2)CC1	81	x	n	n	n	n
C=CCOc1ccccc1CN1CCCC(CCC(=O)N(C)CCc2ccccn2)C1 (stereo not given)	n	n	n	x	n	n
Cc1nc2c(C(=O)NCc3ccccc3Cl)c[nH]n2c(=O)c1Cl	n	x	n	n	n	n
Cc1cc(C)n(C(=O)/C=C/c2cccs2)n1	x	n	n	n	x	x
CCC(CC)C(=O)c1c[nH]c(C(=O)NCCCN2CCOCC2)c1	81.9	x	n	n	n	n
CCOC(=O)C(NC(C)=O)C(=O)Nc1c(C)cccc1C (stereo not given)	n	n	n	n	n	n
COc1cc(/C=N/NC(=O)c2ccc(CSc3nncn3C)cc2)cc(OC)c1O	n	n	n	n	n	n
CCC(=O)c1cc2c(C)cc(=O)oc2c(C)c1O	n	x	n	n	n	n
Cc1ccccc1OCCNc1cc(N2CCNCC2)ccc1[N+](=O)[O-]	n	n	n	n	n	n
COc1cccc(/C=N/NC(=O)CC(=O)NCCc2ccccc2)c1OC	n	n	n	n	n	n
CC(=O)c1cc(C#N)c(SCc2ccccc2C#N)nc1C	n	n	n	n	n	n
